Activity calls are given as the source filed them. The rule behind the calls is not given here.
Key:
Ribonuclease pancreatic = target: T1, Ribonuclease pancreatic (Bos taurus, UniProt P61823); test: Inhibition of bovine pancreatic RNase A by spectrophotometric method
T1 sequence (P61823 whole entry): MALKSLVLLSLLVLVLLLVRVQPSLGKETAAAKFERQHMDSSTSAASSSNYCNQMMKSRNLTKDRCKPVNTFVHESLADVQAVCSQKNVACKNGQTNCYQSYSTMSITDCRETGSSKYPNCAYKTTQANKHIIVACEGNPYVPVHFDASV
How it was run: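 Bovine pancreatic RNase A; spectrophotometric initial-velocity assay with 2′,3′-cCMP substrate in 0.1 M Mes-NaOH pH 6.0, 0.1 M NaCl. Ki taken from Dixon plots (1/V vs [I]) by the competitive equation; at least three repeats per set.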

[1] = target: T2, Ribonuclease pancreatic (Bos taurus) (UniProt P61823); test: Inhibition of bovine pancreatic RNase A assessed as effect on tRNA degradation by agarose gel based assay
T2 sequence (whole entry): T1 sequence (P61823 whole entry)
How it was run: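 Qualitative gel: RNase A (stock 6.87 µM; 1.37 µM in figure) preincubated 3 h with compound at three levels (0.10–0.31 or 0.13–0.40 mM). Aliquots then mixed with yeast tRNA (5 mg/mL stock) for 30 min, run on 1.1% agarose gel, and residual tRNA stained with ethidium bromide under UV.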

[2] = target: T2, Ribonuclease pancreatic (Bos taurus); test: Inhibition of bovine pancreatic RNase A ribonucleolytic activity assessed as reduction of tRNA degradation at 0.32 mM by precipitation assay relative to control; set-up: scale not given: the % may be the effect or the level left
How it was run: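 Bond precipitation assay: RNase A (1.10 µM) preincubated with compound (0.32 mM) 2 h at 37 °C. Then tRNA added in Tris-HCl pH 7.5 with 5 mM EDTA and 0.5 mg/mL HSA, 30 min at 25 °C. Quenched with ice-cold perchloric acid/uranyl acetate, 30 min on ice, centrifuged; supernatant A260 compared with control.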

[3] = target: T2, Ribonuclease pancreatic (Bos taurus); test: Inhibition of bovine pancreatic RNase A assessed as effect on tRNA degradation at 0.14 mM by agarose gel based assay
How it was run: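 Comparative gel: RNase A (stock 6.29 µM; 1.26 µM in figure) preincubated 3 h with compound (0.14 mM). Aliquots then mixed with yeast tRNA (5 mg/mL stock) for 30 min, run on 1.1% agarose gel, and residual tRNA viewed by ethidium bromide under UV.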

Ki (Ribonuclease pancreatic) [µM]	Activity [1]	Activity [2] [%]	Activity [3]	SMILES
77	Active	30	–	CCOC(=O)C1CCN(C[C@H]2O[C@@H](n3ccc(=O)[nH]c3=O)[C@H](O)[C@@H]2O)CC1
7.1	–	–	–	O=c1ccn([C@@H]2O[C@H](CO)[C@@H](O)[C@H]2OP(=O)(O)O)c(=O)[nH]1
82	–	–	–	O=c1ccn([C@@H]2O[C@H](CO)[C@@H](OP(=O)(O)O)[C@H]2O)c(=O)[nH]1
6	–	–	–	O=c1ccn([C@@H]2O[C@H](CO)[C@@H](OP(=O)(O)O)[C@@H]2O)c(=O)[nH]1
–	Active	5	Active	Cc1cn([C@H]2C[C@H](O)[C@@H](CN3CCCC3)O2)c(=O)[nH]c1=O
–	Active	12	Active	O=c1ccn([C@@H]2O[C@H](CN3CCCCC3)[C@@H](O)[C@H]2O)c(=O)[nH]1
0.041	–	–	–	Cc1cn([C@H]2C[C@H](O)[C@@H](COP(=O)(O)OP(=O)(O)O[C@H]3[C@@H](O)[C@H](n4cnc5c(N)ncnc54)O[C@@H]3CO)O2)c(=O)[nH]c1=O
103	–	–	–	Nc1ccn([C@@H]2O[C@H](CO)[C@@H](OP(=O)(O)O)[C@H]2O)c(=O)n1
–	Active	12	Active	O=c1ccn([C@@H]2O[C@H](CN3CCCC3)[C@@H](O)[C@H]2O)c(=O)[nH]1
–	Active	5	Active	Cc1cn([C@H]2C[C@H](O)[C@@H](CN3CCCCC3)O2)c(=O)[nH]c1=O
–	Active	12	Active	O=c1ccn([C@@H]2O[C@H](CN3CCOCC3)[C@@H](O)[C@H]2O)c(=O)[nH]1

Reference: ChEMBL document CHEMBL1140896, “Morpholino, piperidino, and pyrrolidino derivatives of pyrimidine nucleosides as inhibitors of ribonuclease A: synthesis, biochemical, and crystallographic evaluation” (J Med Chem, 2009)
